NLRP3 yeast inh – inhibitors of NALP3 inflammasome in yeast. AID 2825. 330,000 compounds, 0.39% hits. Yeast reconstituted NLRP3/ASC/caspase-1, beta-gal luminescence, 24 h. inhibition, % at 10 µM;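 active means inhibition of 50% or more; inactive means inhibition below 50%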
NALP1 inh – NALP1 inhibition; S. cerevisiae NALP1/ASC/caspase-1 growth, X-gal OD620, 72 h; inhibition, % at 10 µM; AID 2071; 280,000 compounds, 0.61% hits; in the data active means inhibition mostly above about 24%, no sharp cut-off; inactive means mostly below about 32%
MC4R barr agon – agonists of human melanocortin 4 receptor (MC4R) beta-arrestin; P32245; U2OS MC4R beta-arrestin complementation, luminescence; percent of melanotan II response, DMSO zero; activation, % at 8.9 µM; 360,000 compounds, 0.98% hits;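 active means activation above a per-plate cutoff, the mean activation of sample wells on that plate plus 3 SD, cut at about 8% in these data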
Target sequence (P32245 whole entry, looked up): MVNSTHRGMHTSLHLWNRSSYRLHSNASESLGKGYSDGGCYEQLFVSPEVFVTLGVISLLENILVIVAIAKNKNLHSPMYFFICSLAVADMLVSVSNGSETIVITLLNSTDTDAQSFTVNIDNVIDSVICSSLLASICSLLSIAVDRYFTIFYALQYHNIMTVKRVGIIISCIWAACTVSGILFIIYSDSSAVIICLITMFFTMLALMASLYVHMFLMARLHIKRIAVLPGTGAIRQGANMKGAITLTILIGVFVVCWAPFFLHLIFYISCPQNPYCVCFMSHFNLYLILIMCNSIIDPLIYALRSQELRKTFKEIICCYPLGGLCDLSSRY
A1 inh – inhibitors of the anti-apoptotic protein A1, read as caspase activation. MEF A1-2A-BIM cells, Caspase-Glo 3/7 luminescence, 3 h; percent of clofoctol response, vehicle zero. caspase activation, % (test concentration not listed). 330,000 compounds, 0.066% hits. AID 2462;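 active means over half of replicate activation scores above 10%, or exactly half above 10 with the replicate mean above 10; inconclusive means replicate mean below 10 yet half the replicates above 10; inactive means over half of replicates below 10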
MC4R antagonist – blocks human MC4R cAMP signaling. P32245. MC4R-expressing cells, MTII-stimulated cAMP, LANCE TR-FRET. inhibition, % at 6.5 µM. 360,000 compounds, 0.48% hits;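 active means inhibition above its plate's cutoff, the mean of tested wells on that plate plus 3 SD, cut at about 29% in these data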
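Material: U2OS-MC4R stable cell line | Reagent: Melanotan II challenge after compound preincubation | Doses: One concentration, 6.5 µM nominal | Incubation: 30-min compound preincubation, 1-h Melanotan II challenge, 1-h detection, room temperature | Signal: TR-FRET cAMP assay | Replicates: One well per compound, no replicates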
TbMetRS inhib – Trypanosoma brucei MetRS inhibition | AID 624268 | 360,000 compounds, 0.4% hits | inhibition, % at 11.9 µM | purified T. brucei MetRS, ATP depletion, Kinase-Glo luminescence;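 active means inhibition above a per-plate cutoff of the control wells' mean inhibition plus 3 SD, cut at about 5.5% in these data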
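assay system = parasite MetRS enzyme | timing = 15 min preincubation, 2 h reaction, all 25 °C | evaluation = percent inhibition relative to median high and low control wells | medium = HEPES buffer containing pyrophosphatase, BSA, spermine, DTT | compound = single dose, 11.9 µM final nominal, 0.9% final DMSO | detection = Kinase-Glo luminescence, ATP depletion format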
U2OS cAMP counter – nonselective cAMP signaling inhibitor, MC4R antagonist counter-screen; shares compounds with MC4R antagonist; parental U2OS, forskolin cAMP, LANCE TR-FRET; inhibition, % at 6.5 µM; 1,600 compounds, 26% hits;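 active means mean inhibition over triplicates above the low-control well mean plus 3 SD, set per campaign, cut at about 13% in these data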;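 further: signal is single emission at 671 nm which falls as cellular cAMP rises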
MC4R cAMP antag – human MC4R cAMP antagonism confirmation | shares compounds with MC4R antagonist | MC4R-expressing cells, MTII-stimulated cAMP, TR-FRET | inhibition, % at 6.5 µM | 1,600 compounds, 27% hits; in the data active means inhibition above about 29%
A number is an active result; 0 = inactive; ? = inconclusive; - = no result given. Rows were chosen to be rich in hits. Some 2.5% of all compounds tested hit in one or more screens of this group.

SMILES	NLRP3 yeast inh	NALP1 inh	MC4R barr agon	A1 inh	MC4R antagonist	TbMetRS inhib	U2OS cAMP counter	MC4R cAMP antag
COC(=O)C1CCN(C(=O)c2cc3c(=O)n4cccc(C)c4nc3n2Cc2ccccc2)CC1	0	0	0	0	30	0	0	0
Cc1noc(C(=O)Nc2cccc(O)c2)c1Cl	0	-	0	0	29	0	0	0
N#CCCn1cc(C(=O)CN2C(=O)NC3(CCCCCC3)C2=O)c2ccccc21	0	-	0	-	0	0	-	-
CCOC(=O)C(=O)Nc1cccc(C(=O)OCC)c1	0	0	0	0	29	0	0	0
CC(=O)c1cccc(NC(=O)COC(=O)c2ccccc2C)c1	0	0	0	0	38	0	0	0
CCOP(=O)(OCC)C(NC(=O)Nc1cccc(Cl)c1)c1ccccc1 (centres undefined)	0	0	0	0	30	0	0	0
COc1ccc(/C=C2\C(=O)ON=C2c2ccccc2)cc1OC	0	0	0	0	31	0	0	0
O=C(Cn1c(=O)cnc2ccccc21)Nc1cccc(S(=O)(=O)N2CCOCC2)c1	0	-	0	0	0	0	-	-
COc1ccc(C2C(CC(=O)O)=C(O)C(=O)N2c2ccccc2)cc1 (centres undefined)	0	0	0	0	0	0	-	-
CC(c1ccccc1C(O)(c1ccccc1)c1ccccc1)N(C)C (centres undefined)	0	0	0	0	29	0	0	0
CC1CCCN(C(=O)COC(=O)c2cc(-c3cccs3)nn2-c2ccccc2)C1 (centres undefined)	0	-	0	0	0	0	-	-
CC(=O)c1cccc(CN2CCN(C3CCCC3)C(CCO)C2)c1 (centres undefined)	0	0	0	0	29	0	0	0
COc1ccc(CCNC2=C(Cl)C(=O)N(CCc3ccc(OC)c(OC)c3)C2=O)cc1OC	0	0	0	0	31	0	0	0
O=C(Nc1ccsc1C(=O)NC1CC1)c1ccccc1	0	0	0	0	0	0	-	-
COc1ccc(Cl)cc1S(=O)(=O)N1CCN=C1C	0	0	0	0	0	0	-	-
COc1ccc(NC(=O)CC2C(=O)N(C)C(=S)N2Cc2ccco2)cc1 (centres undefined)	0	0	0	0	0	0	-	-
O=C(c1cc(-c2cccs2)nn1-c1ccccc1)N1CCN(S(=O)(=O)c2ccccc2)CC1	0	-	0	0	29	0	0	0
Cc1ccc(C2C(C(=O)c3cc4ccccc4o3)=C(O)C(=O)N2c2cc(C)on2)cc1 (centres undefined)	0	0	0	0	32	0	0	0
COc1ccc(-c2noc(CN(C)CCC3CCCCO3)n2)cc1 (centres undefined)	0	0	0	0	32	0	0	0
CCNC(=O)C1CCCN(C(=O)c2cc(C)oc2C)CC1 (centres undefined)	-	-	0	-	0	0	-	-
COc1ccc(C2Nc3ccccc3C(=O)N2c2ccccc2)cc1CSc1ccccn1 (centres undefined)	0	0	0	0	0	0	-	-
Cc1cccc(CS(=O)(=O)c2ncc(Cl)c(C(=O)NCc3ccc4c(c3)OCO4)n2)c1	0	0	0	0	33	0	0	0
CC(C)CCn1nc(C(=O)Nc2nc3c(s2)CCCC3)c2ccccc2c1=O	0	-	0	0	33	0	0	0
N#CC1(NC(=O)Cn2cc(C(F)(F)F)cc(Cl)c2=O)CCCCC1	0	0	0	0	0	0	-	-
O=C(CCC1CCCC1)Nc1cccc(Cc2ccncc2)c1	0	0	0	0	33	0	0	0
SMILES	NLRP3 yeast inh	NALP1 inh	MC4R barr agon	A1 inh	MC4R antagonist	TbMetRS inhib	U2OS cAMP counter	MC4R cAMP antag
COCCn1cc(C(=S)N2CCCCC2)c2ccccc21	0	0	0	0	0	0	-	-
CCOC(=O)CCC(NC(=O)c1ccccc1C(=O)NC(CCC(=O)OCC)C(=O)OCC)C(=O)OCC (centres undefined)	0	0	0	0	29	0	0	0
Oc1ccc(/C=N/Nc2cc(N3CCOCC3)nc(N3CCOCC3)n2)cc1	0	-	0	0	0	0	-	-
Cc1c(N(C)S(=O)(=O)c2ccc(Cl)c(C(=O)NCC(C)(C)N3CCOCC3)c2)c(=O)n(-c2ccccc2)n1C	-	-	0	-	0	0	-	-
CN(Cc1c(F)cccc1Cl)C(=O)CCc1c[nH]c2ccccc12	0	0	0	0	29	0	0	0
CC(=O)Nc1sc2c(c1C(c1ccc(F)cc1)N1CCOCC1)CCCC2 (centres undefined)	0	0	0	0	29	0	0	0
O=C(Cc1ccc(F)cc1)Nc1cc(S(=O)(=O)N2CCOCC2)ccc1N1CCCCC1	-	-	0	-	0	0	-	-
C=CCn1c(NCc2ccccc2O)nc2ccccc21	0	0	0	0	0	0	-	-
CCN(CC)c1ccc(C(=C2C=CC(=[N+](CC)CC)C=C2)c2ccccc2)cc1	-	-	0	-	64	0	34	67
COc1ccc(-n2nc3c(c2NC(=O)COc2ccccc2F)CS(=O)(=O)C3)cc1	0	0	0	0	0	0	-	-
O=C(C1=C(O)C(=O)N(c2nccs2)C1c1ccccc1)c1cc2ccccc2o1 (centres undefined)	0	0	0	0	49	0	19	31
O=C(/C=C/c1ccc(O)c(O)c1)NC(=O)c1ccccc1O	0	0	0	0	0	0	-	-
O=C1OCCC1Sc1nnnn1-c1ccc(Cl)cc1 (centres undefined)	0	0	0	0	38	0	22	39
CC(=O)OC1CCC2(C)C(CCC3C4CC=C(C(C)=O)C4(C)OC(=O)CC32)C1 (centres undefined)	-	-	0	-	42	0	31	0
O=C(COC(=O)CNC(=O)c1cccc(OC(F)F)c1)NCc1ccc2c(c1)OCO2	0	-	0	0	33	0	20	40
CN1CCC(Oc2ccccc2Sc2ccc(C(F)(F)F)cc2)CC1	0	0	0	0	33	0	0	31
O=C(COC(=O)CNC(=O)c1ccc(Cl)cc1Cl)NCc1ccco1	0	-	0	0	30.9	0	0	43.5
O=C(CC[C@H]1O[C@@H](n2ccc(=O)[nH]c2=O)[C@H](O)[C@@H]1O)NCCN1CCOCC1	-	-	-	-	-	0	-	-
COC(=O)c1sc(N2C(=O)C(O)=C(C(=O)c3ccc(C)o3)C2c2ccc(F)cc2)nc1C (centres undefined)	0	0	0	0	33	0	17	0

Screening results: PubChem, several laboratories
